Experimental data published in ChEMBL document CHEMBL1142527, “Tricyclic [1,2,4]triazine 1,4-dioxides as hypoxia selective cytotoxins” (J Med Chem, 2008).

How the values were obtained:
[1] = Solubility at 22 degC in culture medium in presence of 5% fetal calf serum; format: physicochemical; settings: culture medium with 5% fetal calf serum; read-out: solubility
Summary of the method: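 Solubility of the HCl salts is determined in culture medium containing 5% fetal calf serum at 22 °C.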

HT-29 [2] = experiment: Cytotoxicity against human HT-29 cells after 4 hrs under strict hypoxic condition; format: functional, cell-based; settings: Homo sapiens, HT-29, 4 h
HT-29 [3] = experiment: Hypoxic cytotoxicity ratio, ratio of aerobic IC50 to anoxic IC50 for human HT-29 cells; format: functional
SiHa [4] = experiment: Cytotoxicity against human SiHa cells after 4 hrs under strict hypoxic condition; format: functional, cell-based; settings: Homo sapiens, SiHa, 4 h
SiHa [5] = experiment: Hypoxic cytotoxicity ratio, ratio of aerobic IC50 to anoxic IC50 for human SiHa cells; format: functional
HT-29 [6] = experiment: Metabolic stability in human HT-29 multicellular layer assessed as apparent first-order rate constant under anoxic condition; format: ADME, cell-based
Summary of the method: (§1)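 Stirred single-cell suspensions of anoxic HT29 cells are exposed for 3 h at a drug concentration giving roughly one log kill by 1 h. Clonogenic survival is followed, and extracellular drug is monitored by HPLC. Concentration-time data are fitted for the apparent first-order metabolic rate constant k_met, scaled to MCL cell density. CT₁₀ and M₁₀ (drug metabolized at 10% survival) are interpolated from the fitted PK/PD model.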

HT-29 [7] = experiment: Cytotoxicity against human HT-29 cells assessed as AUC-time curve providing 10% surviving fraction by clonogenic assay; format: functional
HT-29 [8] = experiment: Drug metabolism in human HT-29 cells assessed as amount of drug metabolized for one log of cell kill at their CT10 concentration for 1 hr; format: ADME, cell-based; settings: ht-29, 1 h; summary of the method: as §1
HT-29 [9] = experiment: Drug diffusion coefficient in human HT-29 multicellular layer under 95% oxygen by liquid scintillation counting; format: ADME, cell-based
Summary of the method: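 Tissue diffusion coefficient D measured in HT29 multicellular layers held under 95% O₂ to suppress bioreductive metabolism. Reported as ×10⁻⁷ cm²s⁻¹.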

SMILES | solubility [1] | IC50 (HT-29 [2]) | Ratio IC50 (HT-29 [3]) | IC50 (SiHa [4]) | Ratio IC50 (SiHa [5]) | Activity (HT-29 [6]) | Activity (HT-29 [7]) | Activity (HT-29 [8]) | D (HT-29 [9])
Nc1n[n+]([O-])c2cc3c(cc2[n+]1[O-])CCC3 | 3 mM | 15.2 µM | 27 | 8.3 µM | 31 | 0.47 min⁻¹ | 106 µM·h | 7735 µM | –
[O-][n+]1nc(CCCN2CCOCC2)[n+]([O-])c2cc3c(cc21)CCO3 | 51 mM | 8.9 µM | 25 | 5.1 µM | 43 | 0.31 min⁻¹ | 27.6 µM·h | 986 µM | –
COc1ccc2c(c1)[n+]([O-])c(NCCN(C)C)n[n+]2[O-] | – | – | 89 | – | – | 0.54 min⁻¹ | 26.1 µM·h | 1635 µM | 2.3e-07 cm²/s
CCN1Cc2cc3c(cc2C1)[n+]([O-])c(N)n[n+]3[O-] | 6 mM | 1.5 µM | – | 0.8 µM | 80 | 2.2 min⁻¹ | 8.1 µM·h | 2022 µM | –
CCc1n[n+]([O-])c2cc3c(cc2[n+]1[O-])CC(CCO)C3 (stereo not given) | 2 mM | 7.7 µM | 102 | 2.9 µM | 86 | 0.54 min⁻¹ | 41.3 µM·h | 2641 µM | –
CCc1n[n+]([O-])c2cc3c(cc2[n+]1[O-])CN(C)CC3 | > 47 mM | 13.1 µM | 2 | 3.1 µM | 6 | – | – | – | –
[O-][n+]1nc(CCCN2CCOCC2)[n+]([O-])c2cc3c(cc21)CC(CO)C3 (stereo not given) | 48 mM | 2.4 µM | 121 | 1.8 µM | 206 | 0.9 min⁻¹ | 24.4 µM·h | 2533 µM | –
Nc1n[n+]([O-])c2cc3c(cc2[n+]1[O-])OCC3 | 0.1 mM | 117 µM | 4 | 23 µM | – | – | – | – | –
CN(C)CCNc1n[n+]([O-])c2cc3c(cc2[n+]1[O-])OCC3 | 49 mM | 5.2 µM | 46 | 1.9 µM | 128 | 0.6 min⁻¹ | 43.3 µM·h | 3000 µM | –
[O-][n+]1nc(NCCCN2CCOCC2)[n+]([O-])c2ccc3c(c21)CCC3 | 46 mM | 38 µM | 24 | 13.9 µM | 33 | 0.2 min⁻¹ | 176.4 µM·h | 4108 µM | –
CN(C)CCNc1n[n+]([O-])c2c3c(ccc2[n+]1[O-])OCCC3 | 47 mM | 4.1 µM | 14 | 0.7 µM | 66 | 0.59 min⁻¹ | 46.1 µM·h | 3124 µM | –
CCCN(CCC)CCNc1n[n+]([O-])c2c3c(ccc2[n+]1[O-])CCC3 | 40 mM | 12.4 µM | 7 | 3.3 µM | 23 | 0.73 min⁻¹ | 66.3 µM·h | 5626 µM | –
CC1Cc2cc3c(cc2C1)[n+]([O-])c(NCCN(C)C)n[n+]3[O-] (stereo not given) | > 49 mM | 3.5 µM | 54 | 1.4 µM | 97 | 1.49 min⁻¹ | 23 µM·h | 3057 µM | –
[O-][n+]1nc(NCCN2CCCCC2)[n+]([O-])c2ccc3c(c21)CCC3 | 36 mM | 4.9 µM | 53 | 1 µM | 51 | 1.6 min⁻¹ | 27.2 µM·h | 5022 µM | –
CC1Cc2cc3c(cc2C1)[n+]([O-])c(CCCO)n[n+]3[O-] (stereo not given) | 10 mM | 13 µM | 80 | 8 µM | 104 | 0.24 min⁻¹ | 85.3 µM·h | 2394 µM | –
CCc1n[n+]([O-])c2cc3c(cc2[n+]1[O-])CC(CN1CCOCC1)C3 (stereo not given) | 43 mM | 4.8 µM | 31 | 2.4 µM | 62 | 0.54 min⁻¹ | 24.1 µM·h | 1544 µM | –
CCN(CC)CCNc1n[n+]([O-])c2cc3c(cc2[n+]1[O-])CCC3 | 48 mM | 4.1 µM | 61 | 1.1 µM | 133 | 1.08 min⁻¹ | 36.3 µM·h | 4521 µM | –
